In ChEMBL document CHEMBL1121489, “6-(Substituted-amino)-4H-s-triazolo[4,3-a][1,4]benzodiazepines and 4-(substituted-amino)-6H-s-triazolo[4,3-a][1,4]benzodiazepines with potential antianxiety activity” (1980):

Experiments:
Type in all cases: functional
Mus musculus [1] = species: Mus musculus; assay: Effect on bicuculline-induced tonic-extensor convulsions (B) in Carworth farms male albino mice
Summary of the method: (§1)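 Male albino CF-1 mice (18–22 g). Compounds were dissolved or suspended in 0.25% aqueous methylcellulose and given ip to groups of four or six mice per dose, at multiple dose levels spaced 0.3 log apart. ED50 values were calculated by the Spearman–Karber method.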

Mus musculus [2] = species: Mus musculus; assay: Effect on potentiation of gamma-butyrolactone-induced sleep (gamma-B) in Carworth farms male albino mice; summary of the method: as §1
Mus musculus [3] = species: Mus musculus; assay: Effect on antagonism of nicotine-induced tonic-extensor convulsions (TE) in Carworth farms male albino mice; summary of the method: as §1
Mus musculus [4] = species: Mus musculus; assay: Effect on loss of traction (Tr) in Carworth farms male albino mice; summary of the method: as §1
Mus musculus [5] = species: Mus musculus; assay: Effect on prolongation of hypoxic survival time (HS) in Carworth farms male albino mice; summary of the method: as §1
Mus musculus [6] = species: Mus musculus; assay: Effect on pentylenetetrazole-induced clonic convulsions (P) in Carworth farms male albino mice; summary of the method: as §1
Mus musculus [7] = species: Mus musculus; assay: Effect on antagonism of nicotine-induced death (D) in Carworth farms male albino mice; summary of the method: as §1
Mus musculus [8] = species: Mus musculus; assay: Effect on antagonism of nicotine-induced tonic-extensor convulsions (TE) in Carworth farms male albino mice.; summary of the method: as §1
Mus musculus [9] = species: Mus musculus; assay: Effect on bicuculline-induced tonic-extensor convulsions (B) in Carworth farms male albino mice.
Summary of the method: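 CF-1 male albino mice, 18–22 g. Unless otherwise indicated, compounds were dissolved or suspended in 0.25% aqueous methylcellulose and given ip to groups of 4 or 6 mice per dose. Several dose levels were spaced at 0.3 log intervals. ED50 was calculated by the Spearman–Karber method.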

| Compound | ED50 (Mus musculus [1]) [mg/kg] | ED50 (Mus musculus [2]) [mg/kg] | ED50 (Mus musculus [3]) [mg/kg] | ED50 (Mus musculus [4]) [mg/kg] | ED50 (Mus musculus [5]) [mg/kg] | ED50 (Mus musculus [6]) [mg/kg] | ED50 (Mus musculus [7]) [mg/kg] | ED50 (Mus musculus [8]) [mg/kg] | ED50 (Mus musculus [9]) [mg/kg] |
| --- | --- | --- | --- | --- | --- | --- | --- | --- | --- |
| Cc1nnc2n1-c1ccc(Cl)cc1CN=C2N1CCN(C)CC1 | > 50 | 40 | > 100 | > 100 | 40 | > 50 |  |  |  |
| Cc1nnc2n1-c1ccc(Cl)cc1CN=C2N1CCOCC1 | > 50 | > 50 | > 100 | > 100 |  | 40 |  |  |  |
| Cc1nnc2n1-c1ccc(Cl)cc1C(N1CCN(C)CC1)=NC2 |  |  | > 100 | > 100 |  |  | > 100 |  |  |
| CCCCCCNC1=NCc2nnc(C)n2-c2ccc(Cl)cc21 |  |  | > 100 | > 100 |  |  | > 100 |  |  |
| Cc1nnc2n1-c1ccc(Cl)cc1C(N1CCCC1)=NC2 | > 50 | 7.4 | 18 | > 100 | > 50 | > 50 | 18 |  |  |
| Cc1nnc2n1-c1ccc(Cl)cc1C(N1CCOCC1)=NC2 |  |  | 80 | > 100 |  |  | 71 |  |  |
| Cc1nnc2n1-c1ccc(Cl)cc1CN=C2N1CCCCC1 |  |  |  | > 100 |  |  |  | > 100 |  |
| Cc1nnc2n1-c1ccc(Cl)cc1C(N1CCN(c3ccccc3)CC1)=NC2 |  |  | > 100 | > 100 |  |  | > 100 |  |  |
| Cc1nnc2n1-c1ccc(Cl)cc1CN=C2N1CCCCCC1 |  |  | > 100 | > 100 |  |  |  |  |  |
| Cc1nnc2n1-c1ccc(Cl)cc1CN=C2N1CCCC1 |  | > 6 | > 6 | > 6 |  |  |  |  | > 6 |
| Cc1nnc2n1-c1ccc(Cl)cc1C(c1ccccc1)=NC2 [ALPRAZOLAM] | 0.2 | 0.08 | 0.02 | 0.6 | 0.2 | 0.1 | 0.02 |  |  |
| Cc1nnc2n1-c1ccc(Cl)cc1C(N1CCCCCC1)=NC2 |  |  | > 100 | > 100 |  |  | > 100 |  |  |
| CN1C(=O)CN=C(c2ccccc2)c2cc(Cl)ccc21 [DIAZEPAM] | 2.6 | 0.035 | 0.28 | 7 | 0.2 | 0.1 | 0.28 |  |  |
| Cc1nnc2n1-c1ccc(Cl)cc1C(N1CCN(CCO)CC1)=NC2 |  |  | > 100 | > 100 |  |  | > 100 |  |  |
| Cc1nnc2n1-c1ccc(Cl)cc1C(N1CCCCC1)=NC2 | 0.7 | 0.9 | 0.4 | 0.3 | 0.3 | 1.1 | 0.4 |  |  |
